S1P2 ag: activates the human S1P2 receptor; O95136; S1P2-expressing cell line, agonist reporter read-out; activation, % at 4.5 µM; 97,000 compounds, 0.46% hits; AID 729; in the data active = activation above about 16%;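 also: 0% = vehicle low control and 100% = maximal reference agonist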
Target sequence (O95136 whole entry, looked up): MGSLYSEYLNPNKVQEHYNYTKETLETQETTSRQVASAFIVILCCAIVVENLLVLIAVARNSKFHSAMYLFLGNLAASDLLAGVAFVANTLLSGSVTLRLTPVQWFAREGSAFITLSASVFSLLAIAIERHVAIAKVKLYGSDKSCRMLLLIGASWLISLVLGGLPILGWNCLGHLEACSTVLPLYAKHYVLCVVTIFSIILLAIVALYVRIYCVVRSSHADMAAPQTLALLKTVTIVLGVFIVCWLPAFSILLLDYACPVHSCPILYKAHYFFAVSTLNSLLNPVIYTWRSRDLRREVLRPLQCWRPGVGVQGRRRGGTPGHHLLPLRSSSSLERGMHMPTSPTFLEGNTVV
GALR2 agonist: GALR2 (human) receptor agonism | O43603 | GALR2-expressing cells, agonist activation read-out | activation, % (test concentration not listed) | 140,000 compounds, 0.48% hits | AID 803; in the data active = activation above about 5%, passing the limit was not always enough;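 also: 0% = vehicle buffer wells and 100% = reference agonist at full effect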
GALR2 blocker: GALR2 (human) receptor antagonism; GALR2-expressing cells, antagonist mode; inhibition, % at 4 µM; O43603; 140,000 compounds, 0.39% hits; in the data active = inhibition above about 27%;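 also: cells stimulated with galanin 1-16 at roughly its EC80; 0% = agonist challenge control and 100% = basal control without agonist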
HIV Rev-RRE inh: HIV Rev-RRE protein-RNA interaction inhibition | Rev peptide-RRE RNA binding, FRET | inhibition, % at 8 µM | 97,000 compounds, 0.79% hits | AID 704;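 active = inhibition above the screen-wide mean plus 3 SD, cut at about 35% in these data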;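 also: 0% = median DMSO wells and 100% = median Neomycin B control wells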
Target sequence (P05866 whole entry, looked up): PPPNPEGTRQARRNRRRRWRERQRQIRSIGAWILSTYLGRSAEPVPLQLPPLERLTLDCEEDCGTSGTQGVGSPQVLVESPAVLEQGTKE
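Material: labelled RRE RNA duplex and labelled Rev peptide / Buffer or medium: HEPES pH 7.5 salt buffer with EDTA / Compound dosing: single point, 8 µM final nominal compound concentration / Benchmarks: DMSO low control, neomycin B high control / Timing: 5 min preincubation and 15 min binding, 25 °C / Technique: FRET fluorescence readout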
S1P2 blocker: blocks the human S1P2 receptor. cell-based S1P2 antagonist assay, inhibition at 5 uM. inhibition, % at 5 µM. 97,000 compounds, 0.21% hits. AID 736; in the data active = inhibition above about 45%;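 also: CRE beta-lactamase reporter cells expressing human S1P2 stimulated with S1P; 0% = agonist at EC80 alone and 100% = agonist plus reference antagonist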
GALR2 agon conf: GALR2 (human) agonism confirmed | shares compounds with GALR2 agonist | 460 compounds, 10% hits | AID 864 | GALR2-expressing cells, agonist activation | activation, % at 5.6 µM; in the data active = activation above about 8.4%;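 also: 0% = buffer-only vehicle wells and 100% = full reference agonist response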
BLA act counter: beta-lactamase activation, GALR2 counterscreen; activation, % at 5.6 µM; CHO NFAT-bla reporter, beta-lactamase FRET activation; shares compounds with GALR2 agonist; AID 865; 460 compounds, 10% hits;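 active = activation above the screen-wide mean activation plus 3 SD, cut at about 8% in these data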;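 also: 0% = DMSO with PBS wells and 100% = thapsigargin positive control wells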
* marks the source's active call; other numbers are inactive results; / = no result given; [ ] = dose if it differs, or a comment. Only some compounds are listed: those with a hit (about 1.6% of all), similar ones and a draw of the others.

SMILES | S1P2 ag | GALR2 agonist | GALR2 blocker | HIV Rev-RRE inh | S1P2 blocker | GALR2 agon conf | BLA act counter
CC(=O)c1ccc(-n2c(SCC(=O)c3c[nH]c4ccccc34)nc3ccccc3c2=O)cc1 | / | 1 | 5 | / | / | / | /
O=C(CSCCN1C(=O)c2ccccc2C1=O)Nc1ccc2ccccc2c1 | / | -1 | 8 | / | / | / | /
CCOc1ccc(NC(=O)CN(c2ccc([N+](=O)[O-])cc2)S(=O)(=O)c2ccccc2)cc1 | / | 0 | -9 | / | / | / | /
CC(C)NC(=O)NC(=O)COC(=O)c1ccc(F)cc1F | / | -1 | 2 | / | / | / | /
CCOc1ccc(Br)cc1C(=O)Nc1ccc(C(=O)NCC(C)C)cc1 | / | 14* | -1 | / | / | 13* | 5
CCCCOC(C)n1cc(F)c(=O)[nH]c1=O (stereo unspecified) | / | 0 | 15 | / | / | / | /
CC1(C)Oc2ccc(C#N)cc2[C@@H](N2CCCC2=O)[C@@H]1O | / | -1 | 3 | / | / | / | /
Fc1ccc(NCc2cccnc2)cc1F | -4 | 0 | -3 | 41* | 6 | / | /
Cc1ccc2nc(/C(C#N)=C\c3ccc(Oc4ccc(C(F)(F)F)cc4[N+](=O)[O-])cc3)[nH]c2c1 | / | 0 | 3 | / | / | / | /
COc1ccc(C(=O)c2sc(Nc3cccc(OC)c3)c(C(=O)Nc3cccc(C)c3C)c2N)cc1 | -2 | 16* | 9 | 3 | 6 | 1 | 0
CN=Cc1nc(-c2ccccc2)oc1O | 1 | -1 | 6 | 5 | -4 | / | /
O=C1NC2(CCCCC2)C(=O)N1CCS(=O)(=O)Oc1ccccc1 | -2 | 10 | -14 | 4 | -13 | -1 | -3
Cc1cccc2sc(NNC(=O)c3ccc(S(=O)(=O)N4CC(C)CC(C)C4)cc3)nc12 (stereo unspecified) | / | 33* | 8 | / | / | 8 | -3
Cc1cc(C)c2nc(NNC(=O)c3ccc(S(=O)(=O)N4CCCC(C)C4)cc3)sc2c1 (stereo unspecified) | / | 18* | 16 | / | / | 8.2* | -2
CCCCCCCCNC(=O)c1cccnc1SCC(=O)Nc1ccccc1OC | / | -1 | -4 | / | / | / | /
COc1ccc(C=Nc2cccc3c(=O)[nH][nH]c(=O)c23)c2ccccc12 | 0 | 0 | -11 | 9 | -39 | / | /
COC(=O)C1=C(C)Nc2ncnn2C1c1ccc(OCc2ccccc2)cc1 (stereo unspecified) | / | 104* | 0 | / | / | 0 | -1
Cc1nc(-c2cccc(S(=O)(=O)N3CCCC(C)C3)c2)cs1 (stereo unspecified) | -6 | 27* | -1 | 1 | 8 | 0 | -1
O=C(Cn1cc2c(n1)CCCC2)Nc1cc(-c2cccc(Cl)c2)no1 | / | -1 | 2 | / | / | / | /
C=CCSC1=N/C(=C/c2ccsc2)C(=O)N1c1ccccc1 | / | 0 | -4 | / | / | / | /
COc1ccc(Cn2c(SCc3ccccc3C)nc3cc(OC)c(OC)cc3c2=N)cc1 | -6 | 9.1* | -8 | 8 | 6 | 8.8* | 6
Cc1nn(-c2ccccc2)c2nc3c(cc12)C(=O)CCC3 | / | -1 | -9 | / | / | / | /
COc1ccc2[nH]c3c(c2c1)CCn1c-3nc2ccccc2c1=O | / | 8.7* | 11 | / | / | 0 | -1
CC(=O)c1nn(-c2cccc(Br)c2)cc1C(=O)c1ccccc1 | -2 | 0 | -13 | 7 | 2 | / | /
CC1=Nc2ccccc2/C1=C\c1nc(-c2ccc(F)cc2)oc1O | -6 | -2 | 2 | 52* | 16 | / | /
SMILES | S1P2 ag | GALR2 agonist | GALR2 blocker | HIV Rev-RRE inh | S1P2 blocker | GALR2 agon conf | BLA act counter
CC(C)CC(=O)Nc1cccc(NC(=O)CC(C)C)n1 | / | -2 | -8 | / | / | / | /
COc1cccc2cc(-c3nnc(SCC(=O)NCCc4ccccc4)n3C)oc12 | -7 | 9 | 6 | 5 | -6 | 0 | 0
COc1ccc(CN(C)Cc2ccccc2)c(OC)c1OC | / | -1 | 16 | / | / | / | /
CC(=O)c1ccc(NC(=O)c2cccs2)cc1 | -1 | -2 | -3 | -1 | -10 | / | /
CCSc1ncc(C#N)c(N)n1 | 0 | 10 | -19 | 2 | -4 | -1 | -3
CCC(C)N=CC1=C(O)C(C(=O)OC)C(C)(C)CC1=O (stereo unspecified) | -7 | 49* | -3 | 2 | -5 | 0 | -1
O=C(Cc1cc(=O)oc2cc(O)ccc12)NCC1CCC(C(=O)O)CC1 (stereo unspecified) | 4 | 9 | 0 | 4 | -4 | 1 | 3
O=c1[nH]ncn2cccc12 | -5 | 25* | -12 | 3 | 9 | -1 | -2
Cc1cccn2c(=O)c3cc(C(=O)NCc4cccnc4)c(=N)n(C(C)C)c3nc12 | 8 | 9 | -9 | 8 | -16 | 1 | 3
Cc1cc2c3c(c1)C(C)(c1ccccc1)CC(C)(C)N3C(=O)C21C(C#N)=C(N)OC2=C1C(=O)CC(C)(C)C2 (stereo unspecified) | 1 | 18* | -26 | 0 | -14 | 8 | 15*
CCOC(=O)c1[nH]c2c(c1-c1ccc(OC)cc1)C(=O)CC(c1ccc(OC)c(OC)c1)C2 (stereo unspecified) | / | 0 | -1 | / | / | / | /
CNC(=O)N(C1=NCCCCC1)c1ccc(Br)cc1 | / | -1 | 12 | / | / | / | /
COc1ccc(-c2csc(NC(=O)c3ccc(OCC(=O)N4CCOCC4)c(OC)c3)n2)cc1OC | / | -1 | 2 | / | / | / | /
CCOC(=O)CC1=C(C(=O)OCC)C(c2ccc(C)o2)C(C#N)=C(N)O1 (stereo unspecified) | -3 | 2 | -2 | 16 | 4 | / | /
Cc1cc(C)cc(NC(=O)/C(C#N)=C/c2cn(CC(=O)NCc3ccco3)c3ccccc23)c1 | / | 52* | 5 | / | / | 26* | 24*
O=S(=O)(Nc1nc2ccccc2nc1N1CCc2ccccc2C1)c1ccc(Cl)cc1 | / | -2 | 5 | / | / | / | /
COc1ccccc1Nc1nc(-c2cccs2)cs1 | -4 | -2 | 17 | 3 | 21 | / | /
COc1ccc2nc(NC(=O)C(NS(=O)(=O)c3cccc4nsnc34)C(C)C)sc2c1 (stereo unspecified) | -3 | -1 | -5 | 10 | 21 | / | /
O=c1ccccn1Cc1c(F)cccc1Cl | -5 | 0 | -21 | 9 | -5 | / | /
NC(=O)c1cc(-c2ccccc2)sc1NC(=O)CN1CCCCC1 | / | 1 | 1 | / | / | / | /
Cc1ccc2c(Cl)c(C(=O)Nc3cccnc3)sc2c1 | / | -1 | 4 | / | / | / | /
Cc1cc(C)c2nc(NNC(=O)c3ccc(S(=O)(=O)N4CC(C)CC(C)C4)cc3)sc2c1 (stereo unspecified) | / | 44* | 11 | / | / | 14* | 2
COc1ccc(Nc2sc(C(=O)c3ccc(Cl)cc3)c(N)c2C(=O)Nc2ccccc2OC)cc1 | -2 | 14* | -7 | 6 | -13 | -2 | -2
CC1(C)CC(=O)C(C(C2=C(O)CC(C)(C)CC2=O)c2cccc(O)c2)C(=O)C1 (stereo unspecified) | -7 | -2 | 0 | 6 | 19 | / | /
CC(C)(C)C1CC=C2C(C#N)=C(N)C(C#N)(C#N)C(c3cccs3)C2C1 (stereo unspecified) | 4 | 1 | -9 | 49* | -10 | / | /
